Measured values from ChEMBL document CHEMBL1156389, “Aglacins A-D, first representatives of a new class of aryltetralin cyclic ether lignans from Aglaia cordata” (J Nat Prod, 2001).
The source made the active and inactive calls. The rule behind the calls is not given here.

Tests used:
[1] = system: HL-60; assay: Cytotoxicity against human HL60 cells at 2 mg/mL to 10 ng/mL by MTT assay; type: functional, cell-based
Procedure, shortened: (§1)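 Antiproliferative MTT assay on the human leukemia line HL-60, the human carcinoma line HELA and the KB line. Compounds were tested over 2 mg/mL to 10 ng/mL, in triplicate.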

[2] = system: HeLa; assay: Cytotoxicity against human HeLa cells at 2 mg/mL to 10 ng/mL by MTT assay; type: functional, cell-based; procedure, shortened: as §1

Structure (SMILES)	Activity [1]	Activity [2]
COc1cc([C@@H]2c3c(cc(OC)c(OC)c3OC)C[C@@H]3COC[C@H]32)cc(OC)c1OC	inactive	inactive
COc1ccc([C@@H]2c3c(cc(OC)c(OC)c3OC)C[C@@H]3COC[C@H]32)cc1OC	inactive	inactive
COc1cc([C@@H]2c3c(cc(OC)c(OC)c3OC)[C@H](OC(C)=O)[C@@H]3COC[C@@H]23)cc(OC)c1OC	inactive	inactive
COc1cc([C@H]2c3c(cc(OC)c(OC)c3OC)C(=O)[C@@H]3COC[C@@H]23)cc(OC)c1OC	inactive	inactive
